# Measured values published in ChEMBL document CHEMBL1133516, “Biarylpropylsulfonamides as novel, potent potentiators of 2-amino-3- (5-methyl-3-hydroxyisoxazol-4-yl)- propanoic acid (AMPA) receptors” (J Med Chem, 2000).
# Molecular target: Glutamate receptor 4 (Homo sapiens, UniProt P48058)
# Assay: Tested for potentiation towards human iGluR4 receptor expressed in HEK293 cells
# Type: functional, cell-based
# Outline: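 Human GluR4 flip, stably homomerically expressed in HEK-293 cells. Cells loaded 60 min with 20 µM Fluo3-AM in HEPES buffer (138 mM NaCl, 5 mM CaCl2, 10 mM glucose, pH 7.1-7.3), then washed. Calcium-influx fluorescence read after 100 µM L-glutamate with compound at various concentrations. Responses expressed as % of 100 µM cyclothiazide; EC50 ± SEM calculated.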
# Chain of Glutamate receptor 4 (P48058 whole entry): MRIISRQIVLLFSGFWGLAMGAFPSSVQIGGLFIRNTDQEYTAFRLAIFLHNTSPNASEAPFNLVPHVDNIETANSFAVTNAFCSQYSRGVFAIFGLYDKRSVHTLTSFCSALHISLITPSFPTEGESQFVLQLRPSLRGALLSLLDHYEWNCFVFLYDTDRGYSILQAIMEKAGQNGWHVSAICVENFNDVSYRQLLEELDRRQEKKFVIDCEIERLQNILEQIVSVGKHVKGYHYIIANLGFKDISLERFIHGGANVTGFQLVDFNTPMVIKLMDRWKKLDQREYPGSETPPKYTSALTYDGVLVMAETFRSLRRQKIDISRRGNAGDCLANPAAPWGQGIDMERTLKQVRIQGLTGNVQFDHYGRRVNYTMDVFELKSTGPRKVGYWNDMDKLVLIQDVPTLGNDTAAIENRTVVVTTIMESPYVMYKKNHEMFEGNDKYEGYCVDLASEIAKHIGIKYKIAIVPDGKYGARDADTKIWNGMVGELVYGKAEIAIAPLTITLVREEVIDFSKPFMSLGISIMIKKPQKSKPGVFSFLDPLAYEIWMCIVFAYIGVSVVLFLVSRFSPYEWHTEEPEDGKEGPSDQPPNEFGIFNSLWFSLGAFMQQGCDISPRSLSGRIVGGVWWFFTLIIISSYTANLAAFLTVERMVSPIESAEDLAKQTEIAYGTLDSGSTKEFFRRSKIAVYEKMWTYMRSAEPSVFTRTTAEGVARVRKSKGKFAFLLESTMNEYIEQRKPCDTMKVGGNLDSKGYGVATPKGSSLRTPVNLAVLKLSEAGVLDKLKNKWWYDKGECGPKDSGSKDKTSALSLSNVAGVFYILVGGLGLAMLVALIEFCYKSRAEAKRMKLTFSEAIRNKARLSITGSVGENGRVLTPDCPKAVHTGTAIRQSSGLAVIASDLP
row,SMILES,EC50 [µM]
1,CC(CNS(=O)(=O)Cc1ccccc1)c1ccc(-c2ccccc2F)cc1 (centres undefined),> 100
2,CC(CNS(=O)(=O)C(C)C)c1ccc(-c2ccc(N)cc2)cc1 (centres undefined),0.13
3,CC(CNS(=O)(=O)C(C)C)c1ccc(C(C)(C)C)cc1 (centres undefined),1.2
4,CC(C)S(=O)(=O)NCC(CCc1ccccc1)c1ccc(C(C)(C)C)cc1 (centres undefined),> 100
5,CCC(CNS(=O)(=O)C(C)C)c1ccc(C(C)(C)C)cc1 (centres undefined),2
6,CC(CNS(=O)(=O)C(C)C)c1ccc(-c2ccc(C(=O)O)cc2)cc1 (centres undefined),1.4
7,CCCC(CNS(=O)(=O)C(C)C)c1ccc(C(C)(C)C)cc1 (centres undefined),27.9
8,CC(CNS(C)(=O)=O)c1ccc(-c2ccsc2)cc1 (centres undefined),4.5
9,CC(CNS(=O)(=O)c1ccccc1)c1ccc(-c2ccccc2F)cc1 (centres undefined),62.5
10,CC(CNS(=O)(=O)C(C)C)c1ccc(-c2ccc(C(F)(F)F)cc2)cc1 (centres undefined),> 3
11,CC(CNS(=O)(=O)C(C)C)c1ccc(-c2ccsc2)cc1 (centres undefined),0.66
12,CC(C)S(=O)(=O)NCCc1ccc(C(C)(C)C)cc1,12.8
13,CC(CN)c1ccc(-c2ccccc2F)cc1 (centres undefined),> 100
14,CC(C)S(=O)(=O)NCC(Cc1ccccc1)c1ccc(C(C)(C)C)cc1 (centres undefined),> 100
15,Cc1ccc(-c2ccc(C(C)CNS(=O)(=O)C(C)C)cc2)cc1 (centres undefined),0.27
16,CC(CNS(=O)(=O)C(C)C)c1ccc(-c2ccc(C=O)cc2)cc1 (centres undefined),0.25
17,CC(CNS(=O)(=O)C(C)C)c1ccc(-c2ccc(C#N)cc2)cc1 (centres undefined),0.29
18,O=C(c1ccc2nccnc2c1)N1CCCCC1 [CX516],> 1000
19,NS(=O)(=O)c1cc2c(cc1Cl)NC(C1CC3C=CC1C3)NS2(=O)=O (centres undefined) [CYCLOTHIAZIDE],3.8

# The next lines start with the values.
row,EC50 [µM],SMILES
1,23.8,CCCS(=O)(=O)NCC(C)c1ccc(-c2ccccc2F)cc1 (centres undefined)
2,4,CC(CNS(=O)(=O)N(C)C)c1ccc(-c2ccccc2F)cc1 (centres undefined)
3,> 3,CC(CNS(=O)(=O)C(C)C)c1ccc(-c2ccc(Cl)cc2)cc1 (centres undefined)
4,> 100,CCCCS(=O)(=O)NCC(C)c1ccc(-c2ccccc2F)cc1 (centres undefined)
5,32.9,CC(CNS(=O)(=O)C(F)(F)F)c1ccc(-c2ccccc2F)cc1 (centres undefined)
6,7.2,CC(C)S(=O)(=O)NCCc1ccc(-c2ccccc2F)cc1
7,1,CC(CNS(=O)(=O)C(C)C)c1ccc(-c2ccccc2)cc1 (centres undefined)
8,5.4,CCS(=O)(=O)NCC(C)c1ccc(-c2ccccc2F)cc1 (centres undefined)
9,19.6,CC(CNS(C)(=O)=O)c1ccc(-c2ccccc2F)cc1 (centres undefined)
10,4.4,CC(CNS(=O)(=O)C(C)C)c1ccc(-c2ccccc2F)cc1 (centres undefined)
